Bioassay records deposited in PubChem by several laboratories.
FLuc inhib CS – firefly luciferase enzyme inhibitors, primary screen, artefact control for luciferase-based inhibitor screens, biochemical, luminescence, ATPLite | 10 min | AID 1006, 2008 | Luciferin 4-monooxygenase (Photinus pyralis), P08659 | inhibition, % at 10 µM | 1.5% of 200,000 active;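 active = inhibition above about 50% when tested at 10 µM, limit read from the data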
Target sequence (P08659 whole entry, looked up): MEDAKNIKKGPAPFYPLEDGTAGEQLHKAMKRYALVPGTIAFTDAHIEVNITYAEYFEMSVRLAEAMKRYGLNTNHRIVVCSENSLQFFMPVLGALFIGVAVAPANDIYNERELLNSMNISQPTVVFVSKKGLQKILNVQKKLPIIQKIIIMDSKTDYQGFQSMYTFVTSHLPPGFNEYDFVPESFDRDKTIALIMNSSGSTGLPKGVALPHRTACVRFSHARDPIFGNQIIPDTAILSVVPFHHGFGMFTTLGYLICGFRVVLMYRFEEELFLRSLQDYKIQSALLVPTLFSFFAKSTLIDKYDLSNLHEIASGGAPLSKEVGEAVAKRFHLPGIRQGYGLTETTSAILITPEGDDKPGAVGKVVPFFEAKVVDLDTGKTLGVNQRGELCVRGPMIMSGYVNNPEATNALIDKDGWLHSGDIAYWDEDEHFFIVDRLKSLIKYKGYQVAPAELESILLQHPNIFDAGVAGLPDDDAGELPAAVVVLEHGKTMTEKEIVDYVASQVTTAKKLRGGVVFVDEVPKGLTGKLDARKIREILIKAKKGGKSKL
STAT1 act – STAT1 signaling activators, primary screen, cell-based, HTS, luciferase reporter | NIH 3T3 STAT1-luciferase reporter, IFN-gamma, luminescence; 100% = IFN-gamma alone, no compound | activation (% of control), % at 5.5 µM | AID 932, 2007 | 2.6% of 200,000 active;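 active = activation above the screen-wide mean activation plus 3 SD, cut at about 130% in these data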;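 note: raw ratio to IFN-gamma control signal so 100% means no change and 0% no light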
NF-kB expr up – activators of NF-kB expression in neurons, primary screen, cell-based, HTS. 1.6% of 190,000 active. AID 1239, 2008. human neuronal cells, NF-kB reporter expression; stronger effect = higher value. fold change at 12.5 µM; in the data active = fold change above about 3.3
FLuc stim CS – FLuc activators, initial screening, artefact control for FLuc-dependent activation tests, biochemical, ATPlite luminescence. Luciferin 4-monooxygenase (Photinus pyralis), P08659. 200,000 tested, under 10 active. ATPlite luciferase biochemical, 10 min; 0 = ATP-free wells, 1 = DMSO control. activation factor at 10 µM;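 active = luciferase activation factor, scaled between plate controls, of at least 2 with compound at 10 µM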
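Material: luciferase plus luciferin reagent, cell-free. Medium: PBS buffer for ATP. Also added: ATP substrate, dispensed from a 10.24 µM working solution in PBS. Doses: test compounds dosed from 2 mM stocks in 100% DMSO. Incubation: 10 min post-reagent at room temperature. Technique: light output (luminescence). Read-out basis: luminescence gain marking luciferase activators.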
APP 5'UTR act – activators of APP 5'UTR luciferase reporter, primary screen, SH-SY5Y cells; activation, % at 2 µM; SH-SY5Y APP 5'UTR luciferase reporter, luminescence; zero percent = DMSO vehicle wells; 1% of 190,000 active; AID 1276, 2008;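 active = activation above a set limit, based on mean plus 3 SD of controls, cut at about 140% in these data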
Active calls of the source: *; / = no result given. A selection: hits, their analogues and other compounds. The true share with any hit is near 4.1%.

SMILES | FLuc inhib CS | STAT1 act | NF-kB expr up | FLuc stim CS | APP 5'UTR act
Cc1cc(C)nc(N/N=C/c2cccc3ccccc23)n1 | 34 | 118 | 1 | 0.7 | 11
Cc1cc(C(=O)O)ccc1N/C=C1\CCCC(C)C1=O (stereo not drawn) | 8 | 150* | 4* | 0.9 | 149*
Cc1ccc(NC(=O)N2CCCC2)cc1Cl | 7 | 117 | 1.4 | 0.9 | 31
CCC(C)(C)n1nnnc1CN(Cc1cc2cc(OC)c(OC)cc2[nH]c1=O)C1CCCC1 | 0 | 99 | 0.9 | 1 | -1
COC(=O)Cc1csc(N)n1 | -6 | 98 | 1.1 | 1.1 | 0
O=C(Nc1cccc([N+](=O)[O-])c1)C(=O)N1CCCCC1 | -1 | 132* | 2.4 | 1 | 69
O=c1[nH]c2ccccc2nc1/C=C/c1ccc(O)cc1 | 54* | 138* | 1 | 0.5 | 81
Cc1ccc(NC(=O)Nc2cccs2)cc1 | 64* | 115 | 2.2 | 0.4 | 95
CC(C)NC(=O)C1(c2ccccc2)CC1(Cl)Cl (stereo not drawn) | -7 | 104 | 1.2 | 1.1 | -8
O=C(Nc1cnc2ccccc2c1)c1cccnc1 | 11 | 134* | 3.6* | 0.9 | 106
Cc1nn2cc(-c3ccc(Cl)cc3)nc2s1 | 35 | 118 | 8* | 0.6 | 158*
COc1ccc(/C=C\c2nc(=O)c3ccccc3o2)cc1 | 93* | 100 | 7.3* | 0.1 | 127
Cc1ccc(NC(=O)COc2ccccc2C(=O)NCCN(C)C)cc1 | 1 | 103 | 1 | 1 | 0
COc1cccc(NC(=S)N2CCN(C/C=C/c3ccccc3)CC2)c1 | -5 | 97 | 0.99 | 1 | 10
CSc1ccccc1C(=O)Nc1nc2ccccc2[nH]1 | 23 | 111 | 2.1 | 0.8 | 126
Cc1cccc(NC(=O)c2ccc(OC3CSC3)cc2)c1 | 80* | 125 | 3.8* | 0.2 | 158*
Cc1cccc(-c2noc(-c3ccc4c(c3)OCO4)n2)c1 | 82* | 86 | / | 0.2 | 186*
N/C(=N\OC(=O)COc1ccc(Cl)cc1Br)c1cccnc1 | 26 | 146* | 2.9 | 0.7 | 87
COc1ccc(-n2ncc(Cl)c(Cl)c2=O)cc1 | 5 | 106 | 1.1 | 0.9 | -92
Fc1cccc(C2NN=C(c3ccccc3)S2)c1 (stereo not drawn) | 67* | 163* | 9* | 0.3 | 182*
COc1ccc(-c2cc(=O)c3ccccc3[nH]2)cc1 | 11 | 103 | 1.5 | 0.9 | 12
COc1ccc(Cn2cnc3c(N)c(C)c(C)cc32)cc1 | -6 | 98 | 1 | 1.1 | -5
Cc1ccc(-n2nc3cc(C)c(N)cc3n2)cc1 | 81* | 107 | 3.9* | 0.2 | 120
Cc1ccc(-c2cc(C(=O)NCc3ccccn3)c3ccccc3n2)cc1 | 38 | 111 | 0.63 | 0.6 | -10
CCC(=O)Nc1cccc(NC(=S)NC(=O)c2cccc(C)c2)c1 | 11 | 124 | 2.9 | 0.9 | 86
SMILES | FLuc inhib CS | STAT1 act | NF-kB expr up | FLuc stim CS | APP 5'UTR act
Cc1ccc(Nc2nc(-c3ccc(S(=O)(=O)N4CCCC4)cc3)cs2)cc1C | -8 | 92 | 1 | 1.1 | 17
O=C(O)c1cccnc1SCC(=O)N1CCCCCC1 | -3 | 99 | 0.88 | 1 | -6
CC(=O)c1ccc(OCC(O)CN2CCOCC2)cc1 (stereo not drawn) | -4 | 100 | 1 | 1 | /
Nc1c(C(=O)NCc2ccco2)nnn1CC(=O)Nc1ccc2c(c1)OCO2 | -2 | 100 | 4* | 1 | -16
C=CCC(O)c1c(-c2ccccc2)nn(C)c1Cl (stereo not drawn) | -6 | 95 | 1.1 | 1.1 | 1
O=C(c1cc(-c2ccccc2O)on1)N1CCc2ccccc2C1 | 2 | 104 | 1.5 | 1 | 17
O=C(O)C(C(=O)/C=C/c1ccco1)=C1SCCS1 | 1 | 94 | 1.5 | 1 | 3
O=C(OCc1cccc(F)c1)c1ccc2c(c1)-c1ccccc1C2=O | -8 | 109 | 1.5 | 1.1 | 3
c1ccc2c(c1)CC/C2=N/Nc1nc2ccccc2[nH]1 | 43 | 137* | 3.4* | 0.6 | 180*
CC1CCc2nc(NC(=O)Nc3ccc4c(c3)OCO4)sc2C1 (stereo not drawn) | 53* | 126 | 2.1 | 0.5 | 37
CCC(=O)Nc1ccc(NC(=S)NC(=O)c2cc3ccccc3o2)cc1 | -1 | 102 | 1.4 | 1 | -10
Cc1ccc(-n2c(C)cc(C(=O)CN3CCOCC3)c2C)cc1 | -2 | 119 | 1.8 | 1 | 38
O=C(NC1CCCCC1)[C@H](CSCc1ccccc1)N1Cc2ccccc2C1=O | 1 | 107 | 0.77 | 1 | -11
CCc1cc(C(=O)Nc2ccccc2)cs1 | 43 | 135* | 3.7* | 0.6 | 97
COc1ccc(-n2c(C)cc(/C=N/Nc3nnc(C)n3N)c2C)cc1 | -9 | 131* | 0.87 | 1.1 | 4
Cc1ccc(Nc2nc(COC(=O)C3CC3)cs2)cc1 | 53* | 125 | 3.6* | 0.5 | 95
CC1=CC(=C2C(=O)c3ccccc3C2=O)C=C(C)N1C | 18 | 135* | 2.3 | 0.8 | 48
COc1ccc(/C=N/NC(=O)c2ccoc2C)cc1COc1c(C)cccc1C | -6 | 106 | 3 | 1.1 | 22
COc1cc(C(=O)Nc2cccc(-c3nc4cc(C)ccc4o3)c2)cc(OC)c1OC | 29 | 108 | 1.2 | 0.7 | 42
COc1ccc(-n2nnnc2SCC#CCO)cc1 | 2 | 93 | 1.7 | 1 | -2
COc1ccc(C(=O)NC(=S)Nc2ccc3oc(=O)ccc3c2)cc1OC | -6 | 90 | 1 | 1.1 | -41
Cc1ccc(OCc2nc(-c3ccccn3)no2)cc1 | 33 | 127 | 5.1* | 0.7 | 139*
O=C(COc1ccccc1)N1c2ccccc2Sc2ccccc21 | -2 | 97 | 1.1 | 1 | -8
CN=c1scc(C)n1/N=C/c1ccc(O)c(O)c1O | 97* | 90 | 0.98 | 0 | 0
C=CCn1c(SCC(=O)Nc2ccc(-c3nc4ccc(C)cc4s3)cc2)nnc1-c1ccncc1 | -3 | 130* | 1.5 | 1 | 160*
SMILES | FLuc inhib CS | STAT1 act | NF-kB expr up | FLuc stim CS | APP 5'UTR act
Cc1ccc(CSc2nnc(SCC(=O)N/N=C/C=C/c3ccccc3[N+](=O)[O-])s2)cc1 | 59* | 98 | 1.2 | 0.4 | -36
CCN(CC)CCNC(=O)c1ccc(N2CCCCC2)c(NS(=O)(=O)c2ccc(C)cc2)c1 | -8 | 98 | 0.67 | 1.1 | 9
C=COC(=O)CSc1nc(-c2cccs2)ccc1C#N | -3 | 136* | 1.9 | 1 | 90
O=C(COC(=O)c1ccccn1)NCc1ccccc1 | -8 | 102 | 1.4 | 1.1 | /
COc1cc(NC(=O)C(C)C)ccc1NC(=O)c1ccco1 | 35 | 134* | 2.6 | 0.6 | 91
Nc1nc2ccccc2n1C(=O)c1cccs1 | 69* | 113 | 4.7* | 0.3 | 80
O=c1[nH]c(Nc2nc3ccccc3o2)nc2c1CCCC2 | 70* | 90 | 2 | 0.3 | 170*
